This note sets out measurements from article PMC5955861 (Oncogene, 2018).

The subject of test [1] is MV-4-11B. Nature of the test: alamarBlue cell proliferation assay. The conditions noted are these: MV-4-11B cells. It counts as cell-based, human. The gist of the method:
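Cell lines from ATCC or DSMZ were cultured per supplier's instructions and STR-authenticated. MV-4-11B is a clone of MV-4-11 carrying heterozygous TP53 c.742C>T (p.R248W). Cells were exposed to test compound in 96-well format, and viability was read after incubation with alamarBlue.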

Test [2] relates to THP-1 AML cells. Nature of the test: disseminated AML xenograft efficacy study. It counts as in vivo, CIEA-NOG mice. The settings on record: decitabine twice per week, 0.5 mg/kg i.p.
In test [3] the test system is p-Ser2 POL-II in MV-4-11B cells. In words: p-Ser2 POL-II custom MSD assay. It counts as cell-based. The settings on record: 5 µM LDC000067, 2 h. In short, it runs like this: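 MV-4-11B cells were treated for 2 h with single agents or their combination. Phospho-Ser2 RNA Pol II was quantified with a custom Meso Scale Discovery multi-array assay.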

Where two headings read alike, the source gives them in different places.

Turning to `Cc1sc2c(c1C)C(c1ccc(Cl)cc1)=N[C@@H](CC(=O)OC(C)(C)C)c1nnc(C)n1-2` [JQ1, reference compound], in test [1] (read-out: anti-proliferative EC50, biologically equivalent concentrations), the EC50 turned out to be 200 nM.

Turning to `Nc1ncn([C@H]2C[C@H](O)[C@@H](CO)O2)c(=O)n1` [decitabine, reference compound], in test [2], the survival prolongation was determined as 26 days.

On to `COc1ccccc1-c1cc(Nc2cccc(CS(N)(=O)=O)c2)ncn1` [LDC000067, reference compound], for which the EC50 in test [1] came to 5000 nM. Besides, in test [3], the “p-Ser2 POL-II levels” value is ~ 64 % of control.
